Data as given in ChEMBL document CHEMBL1126794, “2-(Quinuclidin-3-yl)pyrido[4,3-b]indol-1-ones and isoquinolin-1-ones. Potent conformationally restricted 5-HT3 receptor antagonists” (J Med Chem, 1993).

Legend:
[1] = molecular target: T1, Serotonin 3 (5-HT3) receptor (Rattus norvegicus, UniProt P35563+Q9JJ16); assay: Binding affinity against 5-hydroxytryptamine 3 (5-HT3) receptor in rat brain cortical membranes using radioligand [3H]quipazine; format: cell membranes
T1 sequence (P35563 whole entry): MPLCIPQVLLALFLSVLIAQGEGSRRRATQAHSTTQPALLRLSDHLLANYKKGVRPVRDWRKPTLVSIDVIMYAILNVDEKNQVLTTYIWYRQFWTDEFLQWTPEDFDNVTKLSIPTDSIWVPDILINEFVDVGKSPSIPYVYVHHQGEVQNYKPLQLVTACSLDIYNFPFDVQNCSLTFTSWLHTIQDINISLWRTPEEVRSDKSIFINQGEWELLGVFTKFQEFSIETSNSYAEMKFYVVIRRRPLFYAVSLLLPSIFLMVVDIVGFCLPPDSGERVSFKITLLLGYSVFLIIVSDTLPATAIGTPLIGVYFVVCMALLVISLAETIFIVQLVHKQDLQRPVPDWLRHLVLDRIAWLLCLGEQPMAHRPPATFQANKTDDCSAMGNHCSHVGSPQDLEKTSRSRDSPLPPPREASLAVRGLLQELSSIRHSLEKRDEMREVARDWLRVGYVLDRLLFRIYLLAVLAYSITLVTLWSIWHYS
T1 sequence (Q9JJ16 whole entry): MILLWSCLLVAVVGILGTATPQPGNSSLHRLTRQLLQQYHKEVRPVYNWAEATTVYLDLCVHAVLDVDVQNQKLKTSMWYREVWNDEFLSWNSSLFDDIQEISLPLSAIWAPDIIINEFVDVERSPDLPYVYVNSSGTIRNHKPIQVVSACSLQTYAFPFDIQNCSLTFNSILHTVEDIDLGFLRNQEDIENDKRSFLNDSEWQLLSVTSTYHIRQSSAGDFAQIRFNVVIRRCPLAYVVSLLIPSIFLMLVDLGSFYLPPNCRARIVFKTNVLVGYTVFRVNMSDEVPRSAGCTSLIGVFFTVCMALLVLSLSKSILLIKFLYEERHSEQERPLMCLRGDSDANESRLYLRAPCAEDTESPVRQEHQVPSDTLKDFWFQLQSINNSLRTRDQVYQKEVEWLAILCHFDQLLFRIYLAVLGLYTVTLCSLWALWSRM
Method in brief: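 Rat cerebral cortex membranes, washed in 50 mM Tris pH 7.4, incubated 45 min at 25 °C in Tris-Krebs buffer pH 7.4 with 0.3–0.7 nM [3H]quipazine plus 0.1 μM paroxetine. Ten test concentrations from 1e-12 to 1e-4 M. Nonspecific binding defined with 1.0 μM racemic zacopride. Filtration, scintillation counting, IC50 by iterative fit, Ki by Cheng-Prusoff. Means of ≥3 determinations, or of two.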

Rattus norvegicus [2] = assay: Potency to inhibit bradycardiac effect measured by Von Bezold-Jarisch assay in 4 anesthetized rats; format: functional
Method in brief: (§1)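 Male Sprague-Dawley rats, 250–380 g, under urethane (1.5 g/kg ip), with cannulated trachea and femoral veins; heart rate recorded by ECG. Lowest consistent bradycardic dose of 2-methyl-5-HT titrated iv, then given every 12 min. Increasing iv doses given 5 min before each challenge, with saline vehicle group.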

Rattus norvegicus [3] = assay: Potency to inhibit bradycardiac effect measured by Von Bezold-Jarisch assay in 8 anesthetized rats; format: functional; conditions: read-out: ID50 (the source's name); method in brief: as §1
Canis familiaris [4] = assay: Inhibition of emesis induced by peroral administration of cisplatin in 6 dogs at 0.03 mg/kg; format: functional, Canis lupus familiaris; conditions: route oral
Method in brief: (§2)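 Single oral pretreatment in dogs (n = 6) by liquid gelatin capsule, 30 min before iv cisplatin at 3 mg/kg. Number of emetic episodes monitored continuously for 5 h after cisplatin. Significance versus control by Dunnett's t test.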

Canis familiaris [5] = assay: Inhibition of emesis induced by peroral administration of cisplatin in 6 dogs at 0.1 mg/kg; format: functional, Canis lupus familiaris; conditions: route oral; method in brief: as §2
Mustela putorius furo [6] = assay: Inhibition of emesis induced by peroral administration of cisplatin in 5 ferrets at 0.1 mg/kg (p<0.01); format: functional; conditions: route oral
Canis familiaris [7] = assay: Inhibition of emesis induced by peroral administration of cisplatin in 6 dogs at 0.3 mg/kg (p<0.01); format: functional, Canis lupus familiaris; conditions: route oral; method in brief: as §2
Canis familiaris [8] = assay: Inhibition of emesis induced by peroral administration of cisplatin in 6 dogs at 1.0 mg/kg (p<0.01); format: functional, Canis lupus familiaris; conditions: route oral; method in brief: as §2
Canis familiaris [9] = assay: Inhibition of emesis induced by intravenous administration of cisplatin in 6 dogs at 0.3 mg/kg (p<0.01); format: functional, Canis lupus familiaris
Method in brief: (§3)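 Dogs, n = 6 per group, given one iv dose of test compound as an aqueous solution through a jugular vein cannula 30 min before iv cisplatin (3 mg/kg). Emetic episodes counted by continuous observation for 5 h after cisplatin. Results given as mean ± value versus control, with significance by Dunnett's t test.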

Canis familiaris [10] = assay: Inhibition of emesis induced by intravenous administration of cisplatin in 6 dogs at 0.03 mg/kg; format: functional, Canis lupus familiaris; method in brief: as §3
Mustela putorius furo [11] = assay: Inhibition of emesis induced by peroral administration of cisplatin in 5 ferrets at 0.3 mg/kg (p<0.01); format: functional; conditions: route oral
Canis familiaris [12] = assay: Inhibition of emesis induced by intravenous administration of cisplatin in 6 dogs at 1 mg/kg (p<0.01); format: functional, Canis lupus familiaris; method in brief: as §3
Canis familiaris [13] = assay: Inhibition of emesis induced by intravenous administration of cisplatin in 6 dogs at 0.01 mg/kg; format: functional, Canis lupus familiaris; method in brief: as §3
Rattus norvegicus [14] = assay: Potency to inhibit bradycardiac effect measured by Von Bezold-Jarisch assay in 9 anesthetized rats; format: functional; conditions: Rattus norvegicus; read-out: ID50 (the source's name); method in brief: as §1
Canis familiaris [15] = assay: Inhibition of emesis induced by peroral administration of cisplatin in 6 dogs at 0.01 mg/kg; format: functional, Canis lupus familiaris; conditions: route oral; method in brief: as §2
Canis familiaris [16] = assay: Inhibition of emesis induced by intravenous administration of cisplatin in 6 dogs at 0.1 mg/kg (p<0.01); format: functional, Canis lupus familiaris; method in brief: as §3
Mustela putorius furo [17] = assay: Inhibition of emesis induced by peroral administration of cisplatin in 5 ferrets at 0.03 mg/kg; format: functional; conditions: route oral

## COc1cccc(C(=O)N[C@@H]2CN3CCC2CC3)c1C
[1]
  Ki: 398 nM

## Cl.O=c1c2cccc3c2c(cn1[C@H]1CN2CCC1CC2)CCC3
[1]
  Ki: 7.94 nM
Rattus norvegicus [2]
  ID50: 2 pKi

## Cc1cccc2c(=O)n(C3CN4CCC3CC4)cc(C)c12.Cl (configuration not stated)
[1]
  Ki: 1 nM
Rattus norvegicus [3]
  ED50: 0.25 µg/kg

## COc1cccc2c1CCN(C1CC3CCC(C1)N3C)C2=O (configuration not stated)
[1]
  Ki: 10 nM

## O=c1c2cccc3c2c(cn1[C@H]1CN2CCC1CC2)CC3
[1]
  Ki: 25.1 nM

## COc1cccc2c(=O)n(C3CC4CCC(C3)N4C)ccc12 (configuration not stated)
[1]
  Ki: 2.51 nM

## Cc1c(C(=O)NC2CN3CCC2CC3)c2ccccc2n1C (configuration not stated)
[1]
  Ki: 39.8 nM

## Cc1ccccc1C(=O)NC1CN2CCC1CC2 (configuration not stated)
[1]
  Ki: 631 nM

## CCc1cccc2c1CCN(C1CN3CCC1CC3)C2=O.Cl (configuration not stated)
[1]
  Ki: 0.2 nM
Rattus norvegicus [3]
  ED50: 0.18 µg/kg

## O=C(N[C@H]1CN2CCC1CC2)c1c2n(c3ccccc13)CCCC2
[1]
  Ki: 12.6 nM

## COc1cccc2c(=O)n([C@@H]3CN4CCC3CC4)ccc12.Cl
[1]
  Ki: 0.158 nM
Rattus norvegicus [3]
  ED50: 0.03 µg/kg

## O=C1c2ccccc2CCN1C1CN2CCC1CC2 (configuration not stated)
[1]
  Ki: 10 nM

## Cn1c2ccccc2c2c(=O)n([C@@H]3CN4CCC3CC4)ccc21
Rattus norvegicus [3]
  ED50: 0.13 µg/kg

## CCCc1cn([C@@H]2CN3CCC2CC3)c(=O)c2ccccc12
[1]
  Ki: 5.01 nM

## O=C(N[C@@H]1CN2CCC1CC2)c1cccc2c1CCCC2
[1]
  Ki: 200 nM

## Cn1cc(C(=O)N[C@@H]2CN3CCC2CC3)c2ccccc21
[1]
  Ki: 0.398 nM

## CN1[C@@H]2CC[C@H]1C[C@@H](OC(=O)c1c[nH]c3ccccc13)C2 [TROPISETRON]
[1]
  Ki: 2 nM
Rattus norvegicus [3]
  ED50: 0.4 µg/kg

## Cn1cc(C(=O)NC2CN3CCC2CC3)c2ccccc21 (configuration not stated)
[1]
  Ki: 2 nM

## Cc1nccn1CC1CCc2c(c3ccccc3n2C)C1=O (configuration not stated) [ONDANSETRON]
Canis familiaris [4]
  No. of emetic episodes: 18.33
Canis familiaris [5]
  No. of emetic episodes: 10.5
Mustela putorius furo [6]
  No. of emetic episodes: 2.2
Canis familiaris [7]
  No. of emetic episodes: 3.17
Canis familiaris [8]
  No. of emetic episodes: 2
Canis familiaris [9]
  No. of emetic episodes: 1
Canis familiaris [10]
  No. of emetic episodes: 8.33
Mustela putorius furo [11]
  No. of emetic episodes: 4.2
Canis familiaris [12]
  No. of emetic episodes: 1.17
Canis familiaris [13]
  No. of emetic episodes: 13.33
Rattus norvegicus [14]
  ED50: 2.6 µg/kg
Canis familiaris [15]
  No. of emetic episodes: 12.67
Canis familiaris [16]
  No. of emetic episodes: 4.83
Mustela putorius furo [17]
  No. of emetic episodes: 11.2

## O=c1c2c3ccccc3n3c2c(cn1[C@@H]1CN2CCC1CC2)CCC3
Rattus norvegicus [14]
  ED50: 0.05 µg/kg

## O=C1c2cccc3c2[C@H](CCC3)CN1[C@H]1CN2CCC1CC2
[1]
  Ki: 2.51 nM

## COc1ccc2c(=O)n([C@@H]3CN4CCC3CC4)cc3c2c1CCC3
[1]
  Ki: 12.6 nM

## Cc1cccc2c(=O)n(C3CN4CCC3CC4)ccc12.Cl (configuration not stated)
[1]
  Ki: 0.631 nM
Rattus norvegicus [3]
  ED50: 0.1 µg/kg
